From ChEMBL document CHEMBL1154838, “Stolonoxides E and F, cytotoxic metabolites from the marine ascidian Stolonica socialis” (2010)

How the values were obtained:
Assay type in all cases: functional
MDA-MB-231 = experiment: Cytotoxicity against human MDA-MB-231 cells after 72 hrs by SRB assay; conditions: MDA-MB-231, 72 h; for CC50: read-out: LC50 (the source's name)
Summary of the method: (§1)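 Cells kept in RPMI with 10% fetal calf serum, 2 mM L-glutamine, 100 U/mL penicillin/streptomycin, 37 °C, 5% CO2. Triplicate cultures exposed 72 h to 10 concentrations, 10 to 0.0026 µg/mL. Fixed in 1% glutaraldehyde 15 min, stained with 0.4% SRB 30 min at room temperature, extracted in 10 mM trizma base, absorbance read at 490 nm. GI50 from NCI algorithm, corrected for starting cell count. Doxorubicin positive control, DMSO vehicle.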

HT-29 = experiment: Cytotoxicity against human HT-29 cells after 72 hrs by SRB assay; conditions: HT-29, 72 h; summary of the method: as §1
A549 = experiment: Cytotoxicity against human A549 cells after 72 hrs by SRB assay; conditions: A549, 72 h; summary of the method: as §1

Structure (SMILES)	GI50 (MDA-MB-231) [µM]	TGI (MDA-MB-231) [µM]	CC50 (MDA-MB-231) [µM]	GI50 (HT-29) [µM]	TGI (HT-29) [µM]	GI50 (A549) [µM]	TGI (A549) [µM]	LC50 (concentration killing 50% of starting cells) (HT-29) [µM]	LC50 (A549) [µM]
COc1cccc2c1C(=O)c1c(O)c3c(c(O)c1C2=O)C[C@@](O)(C(=O)CO)C[C@@H]3O[C@H]1C[C@H](N)[C@H](O)[C@H](C)O1 [DOXORUBICIN]	0.038	0.31	2.41	0.066	0.4	0.062	0.26	–	–
O=C(O)C[C@@H]1CC[C@@H]([C@@H]2CC[C@@H](CCCCCCC3\C=C/C=C\C=C/C3)O2)OO1 (stereo not given in full) [STOLONOXIDE E]	4.94	5.44	6.18	3.96	5.19	7.91	8.16	6.67	8.65
O=C(O)C[C@@H]1CC[C@@H]([C@H]2CC[C@H](CCCCCCC3\C=C/C=C\C=C/C3)O2)OO1 (stereo not given in full) [STOLONOXIDE F]	4.7	5.44	6.18	2.72	3.21	5.44	5.93	3.71	6.67
